Test results from ChEMBL document CHEMBL1124794, “Synthesis, chemistry, and antineoplastic activity of alpha-halopyridinium salts: potential pyridone prodrugs of acylated vinylogous carbinolamine tumor inhibitors” (J Med Chem, 1990).
Where “and” joins values, the source holds several entries; their conditions need not be identical. Identical values can stand only once.

Legend:
[1] = Effect of pH on carbamate hydrolysis in 0.05 M buffer concentration at the pH 2.0, 25 degree C.; format: ADME
Procedure, shortened: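 Bis-carbamate in acetonitrile–water (1:1; buffer added to a 0.5 mg/mL acetonitrile solution), 0.05 M buffer, ionic strength 0.136 (KCl), 25 ± 0.1 °C. Buffers: phosphate pH 2.0; citrate pH 3.0–3.5; succinate pH 4.0; acetate pH 5.0; phosphate pH 6.0–8.0; borate pH 9.0; carbonate pH 10.0. HPLC bis-carbamate peak-area loss, ln(area0/areat) vs time slope = kobs. Duplicates averaged.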

[2] = Half life at the ionic strength; format: ADME
L1210 [3] = assay: In vivo activity against murine L1210 tumor system at the dose of 36 mg/kg, activity expressed as body weight difference; T-C; format: functional, Mus musculus
Procedure, shortened: (§1)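 L1210 lymphocytic leukemia: ascitic fluid with ca. 10^6 cells injected ip into CD2F1 mice. Dosing started 24 h after inoculation and was repeated daily for five doses in total, from solutions or suspensions made fresh each day. Toxicity day survivors were scored on day 5. Body weight difference is day 5 minus day 1. %T/C is based on median survival time versus controls.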

[4] = In vivo activity against murine M5076 tumor system at the dose of 60 mg/kg, activity expressed as KE; format: functional, Mus musculus
[5] = In vivo activity against murine M5076 tumor system at the dose of 100 mg/kg, activity expressed as %T/C; 10/10.; format: functional, Mus musculus
Procedure, shortened: (§2)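 M5076: ascitic fluid with ca. 10^6 cells inoculated ip into CD2F1 mice. Dosing started 24 h after inoculation and was then given every 4 days for four doses in total, from solutions or suspensions made fresh each day. Toxicity day survivors were scored on day 5. Body weight difference is day 14 minus day 1. %T/C is based on median survival time versus controls.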

[6] = In vivo activity against murine M5076 tumor system at the dose of 60 mg/kg, activity expressed as TDS; 10/10; format: functional, Mus musculus
L1210 [7] = assay: In vivo activity against murine L1210 tumor system at the dose of 60mg/kg, activity expressed as %T/C.; format: functional, Mus musculus; procedure, shortened: as §1
L1210 [8] = assay: In vivo activity against murine L1210 tumor system at the dose of 60 mg/kg, activity expressed as TDS; 6/6; format: functional, Mus musculus; procedure, shortened: as §1
P388 [9] = assay: In vivo activity against P388 Lymphocytic Leukemia in CD2F1 mice at the dose of 200 mg/kg, activity expressed as body weight difference; T-C; format: functional, Mus musculus
Procedure, shortened: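 CD2F1 mice were inoculated with ascitic fluid holding ca. 10^6 P388 cells. Drug was given daily from 24 h after inoculation, from solutions or suspensions made fresh each day, some as a saline suspension. TDS is survivors/initial animals on day 5. BWD is body weight on day 5 minus day 1. %T/C compares median survival of treated and control mice.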

P388 [10] = assay: In vivo activity against P388 Lymphocytic Leukemia in CD2F1 mice at the dose of 100 mg/kg, activity expressed as KE; format: functional, Mus musculus
P388 [11] = assay: In vivo activity against P388 Lymphocytic Leukemia in CD2F1 mice at the dose of 25 mg/kg, activity expressed as KE; format: functional, Mus musculus
[12] = Effect of Ionic strength (0.50 M NaCl)on the hydrolysis of pyridinium Moity in 0.02 M buffer concentration, pH 7.4,25 degree C; format: ADME
Procedure, shortened: (§3)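 Pyridinium salt in 0.02 M phosphate buffer, pH 7.4, 25 °C, with NaCl varied 0.10–1.0 M. Loss of the pyridinium chromophore's UV absorbance maximum (conversion to pyridone) followed over time. Pseudo-first-order kobs and half-life derived from that decay.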

[13] = Half life at the ionic strength 0.10 M NaCl; format: ADME; procedure, shortened: as §3
L1210 [14] = assay: In vivo activity against murine L1210 tumor system at the dose of 50 mg/kg, activity expressed as body weight difference; format: functional, Mus musculus; procedure, shortened: as §1
L1210 [15] = assay: In vivo activity against murine L1210 tumor system at the dose of mg/kg, activity expressed as KE; format: functional, Mus musculus; procedure, shortened: as §1
[16] = In vivo activity against murine M5076 tumor system at the dose of 25 mg/kg, activity expressed as TDS; 10/10; format: functional, Mus musculus; procedure, shortened: as §2

| K obs [1] | T1/2 [2] | half-life [2] | K obs [12] | half-life [13] | Compound | BWD (L1210 [3]) | KE [4] | TDS [5] | TDS [6] | T/C (L1210 [7]) | TDS (L1210 [8]) | BWD (P388 [9]) | KE (P388 [10]) | KE (P388 [11]) | BWD (L1210 [14]) | KE (L1210 [15]) | TDS [16] |
| --- | --- | --- | --- | --- | --- | --- | --- | --- | --- | --- | --- | --- | --- | --- | --- | --- | --- |
| 0.33 min⁻¹ | 55.89 min and 86.65 min | 53.5 min | – | – | CC(C)NC(=O)OCc1c(COC(=O)NC(C)C)c(-c2ccn(C)c(=O)c2)n2c1CCC2 | -0.3 g | -1.79 | 10 | 10 | 141% | 6 | -1.4 g | 0.69 | -0.5 | – | – | – |
| – | – | – | 0.011 min⁻¹ | 29.1 min | CC(C)NC(=O)OCc1c(COC(=O)NC(C)C)c(-c2cc[n+](C)c(F)c2)n2c1CCC2.[I-] | – | – | – | – | – | – | – | – | – | -0.8 g | -2.08 | 10 |
